Sampled rows, rich in hits. Any-hit rate of the full collection: about 9.6%.
HCT116 PTEN-null: growth suppression of PTEN-null HCT116, primary screen, cell-based, CellTiter-Glo; HCT116 PTEN-null viability, 60 h; active compounds read low; viability, % at 10 µM; 1.2% of 140,000 active;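 active = viability at or below a set limit, 4 SD under the median of all tested compounds, cut at about 3.7% in these data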;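 note: PTEN knockout HCT116 line with beta catenin targeted HCT116 as companion control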
PMI act hi M6P: human PMI activators, high substrate, primary screen, biochemical, fluorescence intensity, near-saturating mannose 6-phosphate; Mannose-6-phosphate isomerase (Homo sapiens), P34949; coupled PMI enzyme assay, resazurin fluorescence, 20 min; active compounds read high; 1 = untreated enzyme, 0 = substrate-free blank; activation factor at 20 µM; 0.34% of 190,000 active; AID 1216, 2008;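 active = activation factor of 2 or more at 20 µM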
Target sequence (P34949 whole entry, looked up): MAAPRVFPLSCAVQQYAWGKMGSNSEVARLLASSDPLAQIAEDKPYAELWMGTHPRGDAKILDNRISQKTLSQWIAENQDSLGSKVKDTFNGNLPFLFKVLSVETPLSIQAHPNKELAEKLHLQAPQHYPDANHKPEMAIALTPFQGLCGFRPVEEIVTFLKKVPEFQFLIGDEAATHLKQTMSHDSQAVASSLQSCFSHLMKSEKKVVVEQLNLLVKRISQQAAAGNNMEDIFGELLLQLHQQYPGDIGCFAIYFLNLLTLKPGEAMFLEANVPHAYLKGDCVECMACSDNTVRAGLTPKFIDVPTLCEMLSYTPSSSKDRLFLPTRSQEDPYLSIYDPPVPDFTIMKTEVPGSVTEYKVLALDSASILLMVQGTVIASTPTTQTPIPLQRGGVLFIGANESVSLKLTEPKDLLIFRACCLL
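Material: human phosphomannose isomerase with PGI, G6PDH, diaphorase coupling enzymes; amount: PMI at 15 ng/mL final; also added: Mannose-6-phosphate 1.0 mM (near-saturating) plus 0.22 mM NADP+; incubation: enzyme reaction with compound 20 min at room temperature; signal: resorufin fluorescence (Ex 544/Em 590 nm) from resazurin via diaphorase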
PMI act: activators of human PMI, primary screen, biochemical, fluorescence intensity, near-Km mannose 6-phosphate | AID 1214, 2008 | 0.005% of 190,000 active | purified human PMI, coupled resazurin fluorescence, 20 min; active compounds read high; 1 = vehicle control, 0 substrate-free wells | Mannose-6-phosphate isomerase (Homo sapiens), P34949 | activation factor at 20 µM;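 active = activation factor of 2 or more at 20 µM, relative to plate controls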
bCat KO growth: primary screen for growth suppressors in beta-catenin knockout HCT116 cells (colon tumor, human); HCT116 beta-catenin knockout viability, CellTiter-Glo, 60 h; active compounds read low; viability, % at 10 µM; 1.5% of 140,000 active; AID 818, 2007;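 active = viability at or under a set limit, the compound median less 4 SD, cut at about 6% in these data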;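 note: 0% = Hyamine 1622 control at 20 µM and 100% = untreated cell control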
Lmaj promast: Leishmania major promastigote growth inhibition, primary screen. 9% of 200,000 active. Leishmania major promastigotes, resazurin fluorescence viability. inhibition, % at 10 µM. AID 1063, 2008; in the data active = inhibition above about 50%;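 note: promastigotes grown with compound for 44 hours at 28 °C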
Numbers without * were called inactive; . = no result given.

SMILES | HCT116 PTEN-null | PMI act hi M6P | PMI act | bCat KO growth | Lmaj promast
COc1ccccc1OCCN(C#N)c1nc(N(C)C)nc(N(C)C)n1 | . | 1.1 | 1.2 | . | 7.9
OC(CNCCc1ccc(C(F)(F)F)cc1)COc1cccc2ccccc12 (configuration not stated) | 1.7* | 0.9 | 0.9 | 1.7* | 96.9*
CCOC(=O)N1CCN(S(=O)(=O)c2ccc(C(=O)Nc3nnc(C4CC4)o3)cc2)CC1 | 83.9 | 1 | 0.9 | 91.8 | -10.8
CC1CC(C)CN(C(=S)Nc2ccc(OC(F)F)cc2)C1 (configuration not stated) | 94.0 | 1 | 1 | 102.3 | 84.5*
CCOc1cc(CNC)ccc1OCC(=O)NC(C)(C)C | . | 1 | 1.1 | . | 4.4
O=C(Nc1nccs1)c1cccc(NC(=O)c2ccco2)c1 | 84.7 | 1.1 | 1.1 | 81.4 | 97.3*
Cc1cc(-c2csc(N)n2)c(C)n1CCc1ccccc1 | 95.1 | 2* | 1.7 | 92.9 | 11.2
COc1ccc(-c2cc3nc(C)c(CCC(=O)NCc4ccc(F)cc4)c(C)n3n2)c(OC)c1 | . | 1 | 0.9 | . | 92.8*
CCc1sc(NC(=O)CN2CCOCC2)nc1-c1ccccc1 | 100.7 | 1 | 0.9 | 86.9 | 37.5
O=C(Nc1nnc(-c2ccc3c(c2)CCCC3)o1)c1ccccc1Cl | 27.6 | 1.1 | 1.1 | 27.4 | 11.8
COc1cccc(-c2nnc3sc(C4CCCCC4)nn23)c1 | 17.7 | 0.9 | 1 | 18.0 | 5.3
CC(C)CC(C(=O)OCC(=O)c1c(N)n(C)c(=O)n(C)c1=O)N1C(=O)c2ccccc2C1=O (configuration not stated) | 94.8 | 0.9 | 0.8 | 97.2 | 57.2*
O=C(Nc1ccc(Nc2ccccc2)cc1)C(Cl)(Cl)Cl | 24.0 | 0.9 | 1.1 | 19.3 | 78.4*
CC(C)(C)Nc1nc(NN)nc(NC(C)(C)C)n1 | 76.3 | 1.1 | 1.1 | 83.4 | 81.0*
Cc1cc(C)c2c(=O)n(CC(=O)NCCCN3CCOCC3)sc2n1 | 84.0 | 1.7 | 1.2 | 79.1 | -6.3
Cc1ccc(-c2cc(C(=O)N3CCN(c4ncccn4)CC3)c3ccccc3n2)cc1 | 38.7 | 0.9 | 1 | 48.1 | 15.9
Cc1ccc(CNC(=O)Nc2cccs2)cc1 | 98.6 | 1.1 | 1 | 89.1 | -9.2
Cc1nc2c(-c3ccccc3)c[nH]n2c(=O)c1Cc1ccccc1 | . | 1.2 | 1.2 | . | 58.9*
C/C(=N\Nc1ncc(Cl)cc1Cl)c1ccc(N2CCOCC2)cc1 | . | 1.3 | 1.5 | . | 4.3
CN(Cc1cn(C)c2ccccc12)C(=S)Nc1cc(F)cc(F)c1 | 77.4 | 0.9 | 0.9 | 89.5 | 74.4*
CCc1cc(=O)oc2cc(OC(C)C(=O)O)c(Cl)cc12 (configuration not stated) | 92.6 | 1.1 | 1.1 | 99.5 | -6.2
Cc1ccc(Oc2ncc(CN3CC(C)OC(C)C3)s2)cc1 (configuration not stated) | 88.2 | 1.1 | 1 | 85.9 | 52.2*
S=C(Nc1ccccc1Cl)N(Cc1ccccc1)Cc1ccccn1 | . | 1 | 1 | . | 18.2
Cc1ncc(CN2CCN(Cc3ccc(F)cc3)C(CCO)C2)s1 (configuration not stated) | . | . | . | . | -3.3
CC(C(=O)NCC1CCCCC1)N1CCN(S(=O)(=O)/C=C/c2ccccc2)CC1 (configuration not stated) | 77.9 | 1 | 0.9 | 83.2 | 99.3*
SMILES | HCT116 PTEN-null | PMI act hi M6P | PMI act | bCat KO growth | Lmaj promast
CC1=C(C(=O)OCc2ccc3c(c2)OCO3)C(c2cccc([N+](=O)[O-])c2)NC(=O)N1 (configuration not stated) | . | 1 | 1 | . | -8.9
COc1ccccc1C(=O)Nc1nnc(SCC(=O)Nc2ccc3c(c2)oc2ccccc23)s1 | 35.7 | 1 | 0.9 | 21.0 | 96.1*
Cc1ccc(-c2cc(-c3ccccc3O)nc(N/N=C/c3cccnc3)n2)cc1 | 2.9* | 1.1 | 1 | 4.0* | 12.7
CC1=NNC(=O)C1C(c1ccccc1)C(C#N)C#N (configuration not stated) | 79.8 | 0.9 | 0.9 | 83.8 | 23.1
Cc1ccc(C)c2sc(NC(=O)c3nc4ccccc4s3)nc12 | 22.9 | 1.1 | 1.1 | 20.8 | -11.3
Fc1ccccc1/C=N/Nc1ncnc2nc[nH]c12 | 74.5 | 0.9 | 0.9 | 65.7 | 52.0*
COc1cc(SC#N)ccc1N=Cc1c(C)[nH]n(-c2ccc(C)c(C)c2)c1=O | 0.3* | 0.9 | 0.8 | 0.8* | 98.7*
C/C(=C\C(=O)c1cccnc1)Nc1ccc(O)cc1 | 95.2 | 0.6 | 0.6 | 96.5 | 99.1*
CN(c1ccccc1)S(=O)(=O)c1ccc(Cl)c(C(=O)Nc2ccc(-c3nc4ccccc4[nH]3)cc2)c1 | 33.1 | 1 | 0.9 | 33.0 | 95.7*
CCc1cccc(CC)c1NC(=S)NCC(c1cccnc1)N(C)C (configuration not stated) | . | 1 | 1 | . | 1.8
COc1cc(CNC(=O)c2cccc(COc3ccc(Cl)cc3)c2)cc(OC)c1 | 68.3 | 0.8 | 0.8 | 70.1 | -1.5
Cc1cc(NCCN2CCOCC2)n2nc(C)c(-c3ccc(Cl)cc3)c2n1 | 28.0 | 1 | 0.9 | 37.1 | 93.8*
CCN(CC)S(=O)(=O)c1cccc(NC(=S)NC(=O)/C=C/c2ccc(S(=O)(=O)N3CCOCC3)cc2)c1 | 57.4 | 1.1 | 1.1 | 53.7 | 79.8*
CC/C(O)=C1\C(=O)CC(c2ccccc2)CC1=NCCC(=O)O (configuration not stated) | 102.0 | 1 | 0.9 | 97.5 | -5.8
O=C(c1ccc(=O)[nH]n1)N1CCN(S(=O)(=O)c2ccc3ccccc3c2)CC1 | . | 1 | 1.2 | . | -9.0
O=C(N/N=C/c1cc(Br)c(Br)s1)c1ccncc1 | . | 1 | 1.1 | . | 98.5*
Cc1nn(-c2ccccc2)c(Cl)c1/C=C1\SC(=S)N(C)C1=O | 72.7 | 1.1 | 1.1 | 62.2 | 53.3*
Cc1cc(C)nc(N/N=C2/CCCC/C2=C\c2ccccc2)n1 | . | 0.8 | 0.8 | . | 99.8*
O=C(CSc1nnc(Nc2ccccc2)s1)Nc1cccc(S(=O)(=O)N2CCCCC2)c1 | 86.8 | 0.9 | 0.9 | 84.8 | 15.3
CC(C)CCn1c(Sc2nc3ccccc3o2)nc2c1c(=O)[nH]c(=O)n2C | 3.4* | 0.9 | 0.8 | 5.4* | 95.5*
COc1cccc(N2CCN(Cc3nnnn3C3CCCCC3)CC2)c1 | . | 0.9 | 0.9 | . | -6.5
CCN1CCN(CCCOc2ccccc2-c2ccccc2)CC1 | . | 1.1 | 1 | . | 65.5*
CCCOc1cc(C)c(S(=O)(=O)NC2CC(C)(C)NC(C)(C)C2)cc1C | 95.1 | 1 | 1 | 74.8 | 97.2*
Cc1cccc(NC(=O)[C@H](Cc2ccccc2)NC(=O)OCc2ccccc2)c1 | 85.3 | 0.9 | 0.9 | 96.3 | 70.8*
CCn1c(Cc2ccccc2)nnc1SCc1ccc([N+](=O)[O-])cc1 | 85.0 | 1.1 | 1 | 80.8 | -3.4
CCOc1cc(CNc2ccc(Br)cc2)cc(Br)c1OCC(=O)NC(C)(C)C | 55.4 | 0.9 | 0.9 | 54.0 | 5.2

Assay outcomes: PubChem, several laboratories
